The EC50 is the concentration needed to bring the measured effect to its halfway point. As a reminder, the inhibition is the relative decrease from the control value, in per cent. As usually defined, the AUC is the area under the concentration-time curve, a measure of exposure. One may read the Cmax as the peak of the concentration-time curve. As a reminder, the Vd is the apparent volume that relates the amount in the body to the concentration in plasma or blood.

These results are taken from ChEMBL document CHEMBL4732051, “The discovery of potent small molecule activators of human STING” (Eur J Med Chem, 2021).

SMILES strings stand for the structures. Calls of active or inactive are those of the source. The rule behind the calls is not given here.

Data set [1] addresses T1, Stimulator of interferon genes protein (Homo sapiens, UniProt Q86WV6). In words: Activation of wild-type human STING expressed in HEK293T cells assessed as IRF3 reporter activation measured after 20 hrs by luciferase reporter gene assay. In kind it is cell-based.
In data set [2] the test system is HEK293T. In words: Induction of STING Q mutant (unknown origin) expressed in HEK293T cells assessed as increase in luciferase coupled ISG54-ISRE activity incubated for 18 hrs luciferase reporter gene assay. In kind it is cell-based. The note with it: Homo sapiens, filed as activator. A general note: In a reporter assay the amount or activity of a reporter protein is the signal.

In data set [3] the test system is HEK293T. Briefly: Activation of human STING R232H mutant expressed in HEK293T cells assessed as phosphorylation at (Ser366) upto 10 uM incubated for 2 hrs and measured by Western blot analysis. In kind it is cell-based. To be noted: filed as activator, dose microM <=10, time 2.0 hrs. An outline of the steps: (§1)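 HEK293T clones stably carrying each human STING variant, picked by blasticidin selection and limiting dilution. 5 x 10^5 cells were exposed to compound at 10μM for 2 h, lysed in RIPA with phosphatase and protease inhibitors, and 10 μg protein run on 10% SDS-PAGE. Immunoblots probed for pSTING (Ser366), pIRF3 (Ser396), total STING, IRF3 and actin, detected by ECL.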
(In general: In western blotting, separated proteins are transferred to a membrane and probed.)

Data set [4] relates to HEK293T. In words: Activation of human STING R232H mutant expressed in HEK293T cells assessed as phosphorylation of IFR3 at (Ser396) upto 10 uM incubated for 2 hrs and measured by Western blot analysis. In kind it is cell-based. The note with it: filed as activator, dose microM <=10, time 2.0 hrs. In short, it runs like this: as §1
For data set [5], the system named is HEK293T. Briefly: Activation of human STING H232 mutant expressed in HEK293T cells assessed as phosphorylation at (Ser366) at 10 uM incubated for 2 hrs and measured by Western blot analysis. In kind it is cell-based. To be noted: filed as activator. In short, it runs like this: as §1
Data set [6] has as its system HEK293T. Briefly: Activation of human STING H232 mutant expressed in HEK293T cells assessed as phosphorylation of IRF-3 at (Ser396) at 10 uM incubated for 2 hrs and measured by Western blot analysis. In kind it is cell-based. To be noted: filed as activator. In short, it runs like this:
as §1

Data set [7] relates to Stimulator of interferon genes protein (Homo sapiens), Q86WV6 [UNDEFINED MUTATION]. Briefly: Activation of human STING R232 in A 172 cells assessed as phosphorylation at (Ser366) at 10 uM incubated for 2 hrs and measured by Western blot analysis. In kind it is cell-based. To be noted: filed as activator. In short, it runs like this: (§2)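 Tumor cell lines or human primary cells carrying endogenous STING variants; STING KO cells as control. 10µM for 2 h, then lysed in RIPA with phosphatase and protease inhibitors. 10 μg protein on 10% SDS-PAGE, blotted for pSTING (Ser366), pIRF3 (Ser396), STING, IRF3 and actin, ECL detection.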
Chain of Stimulator of interferon genes protein (Homo sapiens), Q86WV6 [UNDEFINED MUTATION] (Q86WV6 whole entry, looked up, change not shown): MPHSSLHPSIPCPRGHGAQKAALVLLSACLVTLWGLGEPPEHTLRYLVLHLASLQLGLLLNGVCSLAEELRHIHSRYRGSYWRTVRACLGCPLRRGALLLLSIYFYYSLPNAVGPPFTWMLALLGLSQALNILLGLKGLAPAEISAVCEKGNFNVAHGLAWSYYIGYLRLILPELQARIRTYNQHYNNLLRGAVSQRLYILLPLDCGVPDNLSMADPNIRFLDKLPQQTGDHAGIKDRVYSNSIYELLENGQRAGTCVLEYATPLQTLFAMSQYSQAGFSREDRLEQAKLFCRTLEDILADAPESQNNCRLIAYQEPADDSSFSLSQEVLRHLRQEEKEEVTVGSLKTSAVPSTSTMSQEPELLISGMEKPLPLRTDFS

The test system is the same in data set [8]. In words: Activation of human STING R232 in A 172 cells assessed as phosphorylation of IRF-3 at (Ser396) at 10 uM incubated for 2 hrs and measured by Western blot analysis. To be noted: filed as activator. In kind it is cell-based. In short, it runs like this:
as §2

Data set [9] deals with T1, Stimulator of interferon genes protein. In words: Activation of human STING expressed in human PBMC cells assessed as phosphorylation of IRF3 at (Ser396) at 10 uM incubated for 2 hrs and measured by Western blot analysis. To be noted: filed as activator. In kind it is cell-based. An outline of the steps:
as §2

Data set [10] shares this target. Briefly: Activation of human STING in human PBMC cells assessed as induction of IFNbeta expression at 10 uM incubated upto 24 hrs and measured by qt-PCR analysis. In kind it is cell-based. The note with it: filed as activator, time hrs <=24. An outline of the steps:
(§3)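 2 x 10^5 freshly isolated human PBMC from healthy donors, separated on Histopaque, given a single compound concentration. Harvested early (6 hr) or late (20h). Cytokine mRNA read by qRT-PCR as relative normalized expression (fold) against vehicle-treated cells.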

Data set [11] has the same target. Briefly: Activation of human STING in human PBMC cells assessed as induction of CXCL10 expression at 10 uM incubated upto 24 hrs and measured by qt-PCR analysis. In kind it is cell-based. The note with it: filed as activator, time hrs <=24. In short, it runs like this:
as §3

Data set [12] has the same target. Briefly: Activation of human STING in human PBMC cells assessed as induction of TNFalpha expression at 10 uM measured by qt-PCR analysis. In kind it is cell-based. The note with it: filed as activator. In short, it runs like this:
as §3

Data set [13] shares this target. In words: Activation of human STING in human PBMC cells assessed as induction of IL6 expression at 10 uM measured by qt-PCR analysis. In kind it is cell-based. To be noted: filed as activator. In short, it runs like this: as §3
In data set [14] the test system is Stimulator of interferon genes protein (Homo sapiens), Q86WV6 [UNDEFINED MUTATION]. In words: Activation of human STING R232 in human dendritic cells assessed as induction of CD83 measured by qt-PCR analysis. In kind it is cell-based. The note with it: Dendritic cell, filed as activator. An outline of the steps: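 PBMC isolated on Histopaque 1077, ACK-lysed, monocytes purified by MACS. Monocytes at 1 x 10^6 cells/ml in RPMI/10% FBS with 100ng/ml GMCSF and 50ng/ml IL4, 37 °C, 5% CO2, for 24–36 h. Compound added (1% DMSO final) for 6 h. CD86 and CD83 read by qPCR as fold of vehicle-treated cells.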

Data set [15] in a line: Stability in human plasma at 37 degC by LC-MS/MS analysis. In kind it is ADME, cell-free. An outline of the steps: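 Compound at 10 μM was incubated in mouse or human plasma at 37°C and its stability assessed.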
In data set [16] the test system is HeLa. Briefly: Cytotoxicity against human HeLa cells at 5 to 10 uM. In kind it is cell-based. The note with it: dose 5-10 µM.
Data set [17] concerns the target hERG (KCNH2) (Homo sapiens, UniProt Q12809). Briefly: Inhibition of human ERG at 10 uM.
Data set [18] is described as follows: AUC in BALB/c mouse at 5 mg/kg, iv measured up to 24 hrs by LC-MS/MS analysis. The note with it: in vivo. Also on record: route intravenous, dose 5 mg/kg, time <=24. In kind it is ADME, organism-based. In short, it runs like this:
(§4)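 Overnight-fasted mice, n=3 per group, single dose by lateral tail vein (iv) or oral gavage (po). Retro-orbital blood under isoflurane at 2 min–24 h (iv) or 5 min–24 h (po). Plasma spun at 1500 x g, 15 min, 4 °C, stored -80 °C, then analysed by LCMS.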

A short description of data set [19]: AUC in BALB/c mouse at 10 mg/kg, po measured up to 24 hrs by LC-MS/MS analysis. In kind it is ADME, organism-based. Details: route oral, dose 10 mg/kg, time <=24. The note with it: in vivo. In short, it runs like this: as §4
Data set [20] in a line: Cmax in BALB/c mouse at 5 mg/kg, iv measured up to 24 hrs by LC-MS/MS analysis. Details: route intravenous, dose 5 mg/kg, time <=24. The note with it: in vivo. In kind it is ADME, organism-based. An outline of the steps:
as §4

A short description of data set [21]: Volume of distribution in BALB/c mouse at 5 mg/kg, iv measured up to 24 hrs by LC-MS/MS analysis. The note with it: in vivo. In kind it is ADME, organism-based. In short, it runs like this:
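Overnight-fasted mice, randomized, n=3 per group, each given a single dose by lateral tail vein (iv) or oral gavage. Blood (50 μl per point, under isoflurane) was taken from the retro-orbital plexus. Sampling was at 2 min–24 h after iv and 5 min–24 h after oral dosing. Plasma was separated at 1500 x g for 15 min at 4 °C, stored at -80 °C, and analysed by LCMS.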

Data set [22] can be described thus: Chemical stability of compound in buffer at pH 3 to 8.
For data set [23], the system named is CCRF-SB. In words: Activation of human wild type STING R232 expressed in CCRF-SB cells assessed as phosphorylation at (Ser396) at 10 uM incubated for 2 hrs and measured by Western blot analysis. The note with it: filed as activator.

T1 sequence (Q86WV6 whole entry): as the sequence (Q86WV6 whole entry, looked up, change not shown) above
Chain of hERG (KCNH2) (Q12809 whole entry): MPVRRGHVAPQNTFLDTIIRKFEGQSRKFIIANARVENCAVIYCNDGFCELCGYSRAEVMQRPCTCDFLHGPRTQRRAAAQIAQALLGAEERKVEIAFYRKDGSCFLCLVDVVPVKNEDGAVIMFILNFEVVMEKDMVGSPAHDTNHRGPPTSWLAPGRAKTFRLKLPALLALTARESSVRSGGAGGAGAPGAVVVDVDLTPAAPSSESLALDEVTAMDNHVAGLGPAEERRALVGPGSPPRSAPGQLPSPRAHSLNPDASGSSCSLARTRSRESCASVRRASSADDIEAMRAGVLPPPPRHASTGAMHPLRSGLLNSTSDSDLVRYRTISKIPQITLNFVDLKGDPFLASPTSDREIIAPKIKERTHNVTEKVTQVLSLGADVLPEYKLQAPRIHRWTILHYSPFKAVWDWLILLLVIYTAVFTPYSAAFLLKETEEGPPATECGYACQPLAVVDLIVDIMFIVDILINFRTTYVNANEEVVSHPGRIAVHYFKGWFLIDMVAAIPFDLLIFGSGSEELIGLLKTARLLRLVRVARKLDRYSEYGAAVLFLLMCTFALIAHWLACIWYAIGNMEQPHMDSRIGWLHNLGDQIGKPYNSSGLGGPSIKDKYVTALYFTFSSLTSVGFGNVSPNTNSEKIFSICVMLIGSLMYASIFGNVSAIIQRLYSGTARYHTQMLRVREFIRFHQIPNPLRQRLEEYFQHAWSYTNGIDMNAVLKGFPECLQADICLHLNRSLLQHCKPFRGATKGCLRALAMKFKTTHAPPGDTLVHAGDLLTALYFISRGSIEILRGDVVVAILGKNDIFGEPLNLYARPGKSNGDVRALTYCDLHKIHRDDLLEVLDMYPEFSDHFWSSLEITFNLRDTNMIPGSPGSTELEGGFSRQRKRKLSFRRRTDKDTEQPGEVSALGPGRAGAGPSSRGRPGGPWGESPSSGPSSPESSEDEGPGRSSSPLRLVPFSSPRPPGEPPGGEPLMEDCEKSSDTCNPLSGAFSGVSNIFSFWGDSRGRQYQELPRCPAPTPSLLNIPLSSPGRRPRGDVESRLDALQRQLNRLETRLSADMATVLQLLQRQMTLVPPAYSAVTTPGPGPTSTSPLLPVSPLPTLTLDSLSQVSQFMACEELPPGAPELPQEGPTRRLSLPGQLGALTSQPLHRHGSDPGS

As to `CC1(C)C(=O)N(Cc2c(F)cccc2Cl)c2cc(C(=O)NCc3c(F)cc(F)cc3F)ccc21`, the concentration giving a half-maximal response (EC50) in [1] came out at 0.185 µM. Also, the outcome in [2], in [5], in [6], in data set [7], in [8] and in [9] was Active. For the same compound, the result in data set [10], in data set [11], in data set [12], in data set [13], in data set [14] and in data set [23] was Active. The Activity result in [3] was “Dose-dependent effect”; in data set [4], “Dose-dependent effect”; in data set [16] it was “Non-Toxic”. In addition, the Stabilty entry in data set [15] and in data set [22] was “Stable” throughout. The compound further registered an inhibition at 10 µM in [17] of 20%. Further, the figures for the AUC at 24 h in data set [18] and in data set [19] were 1.22 µg·h/mL and 2.09 µg·h/mL, respectively. Also, in [20], the Cmax is 1.87 µg/mL. The volume of distribution (Vd) in data set [21] was determined as 2.69 L/kg.
